{
  "source": "ChEMBL document CHEMBL5331146",
  "about": "“Evaluating Alkaline Phosphatase-Instructed Self-Assembly of d-Peptides for Selectively Inhibiting Ovarian Cancer Cells” (J Med Chem, 2023)",
  "key": {"OVSAHO [1]": {"test_system": "OVSAHO", "assay": "Cytotoxicity against human OVSAHO cells assessed as inhibition of cell growth incubated for 72 hrs by MTT assay", "assay_type": "functional, cell-based", "summary_of_the_method": "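OVSAHO cells incubated 72 h with each EISA substrate across a concentration series; viability measured and IC50 derived.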"}, "[2]": {"assay": "Cytotoxicity against human A2780-Res cells assessed as inhibition of cell growth incubated for 72 hrs by MTT assay", "assay_type": "functional, cell-based", "summary_of_the_method": "(§1)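 Cell viability after 72 h continuous exposure of each ovarian or CHO cell line to the substrate over a concentration series. IC50 is taken from the 72 h viability curves.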"}, "OVSAHO [3]": {"test_system": "OVSAHO", "assay": "Cytotoxicity against human OVSAHO cells assessed as enhancement in cell growth inhibition at 20 uM incubated for 24 hrs in presence of 1.25 to 2.5 uM cisplatin by MTT assay", "assay_type": "functional, cell-based", "summary_of_the_method": "(§2)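 OVSAHO cells are co-treated for 24 h with the EISA substrate at a fixed 20 μM plus the partner drug over its concentration range. Viability is compared with substrate alone and drug alone. Significance is given as p thresholds (ns, *, **, ***).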"}, "OVSAHO [4]": {"test_system": "OVSAHO", "assay": "Cytotoxicity against human OVSAHO cells assessed as enhancement in cell growth inhibition at 20 uM incubated for 24 hrs in presence of 1.25 to 5 uM 3-((4-(tert-butyl)phenyl)sulfonyl)acrylonitrile by MTT assay", "assay_type": "functional, cell-based", "summary_of_the_method": "as §2"}, "OVSAHO [5]": {"test_system": "OVSAHO", "assay": "Cytotoxicity against human OVSAHO cells assessed as enhancement in cell growth inhibition at 20 uM incubated for 24 hrs in presence of 25 to 50 uM Bortezomib by MTT assay", "assay_type": "functional, cell-based", "summary_of_the_method": "as §2"}, "OVSAHO [6]": {"test_system": "OVSAHO", "assay": "Cytotoxicity against human OVSAHO cells assessed as cell viability at 20 uM incubated for 24 hrs in presence of doxorubicin by MTT assay (reference value: 120%)", "assay_type": "functional", "conditions": "read-out: Activity"}, "OVSAHO [7]": {"test_system": "OVSAHO", "assay": "Cytotoxicity against human OVSAHO cells assessed as enhancement in cell growth inhibition at 20 uM incubated for 24 hrs in presence of 2.5 to 10 uM paclitaxel by MTT assay", "assay_type": "functional, cell-based", "summary_of_the_method": "as §2"}, "[8]": {"assay": "Cytotoxicity against CHOK cells assessed as inhibition of cell growth incubated for 72 hrs by MTT assay", "assay_type": "functional, cell-based", "conditions": "Cricetulus griseus", "summary_of_the_method": "as §1"}, "OVSAHO [9]": {"test_system": "OVSAHO", "assay": "Cytotoxicity against human OVSAHO cells assessed as enhancement in cell growth inhibition at 20 uM incubated for 24 hrs in presence of 0.5 to 2 uM 2-((4-(cyclopropanecarbonyl)piperazin-1-yl)methyl)benzo[d]isothiazol-3(2H)-one by MTT assay", "assay_type": "functional, cell-based", "summary_of_the_method": "as §2"}, "OVSAHO [10]": {"test_system": "OVSAHO", "assay": "Cytotoxicity against human OVSAHO cells assessed as enhancement in cell growth inhibition at <5 uM incubated for 24 to 72 hrs in presence of doxorubicin by MTT assay", "assay_type": "functional, cell-based", "conditions": "time 24-72 hrs", "summary_of_the_method": "(§3)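 OVSAHO cells are exposed to a series of substrate concentrations combined with doxorubicin, alongside each agent alone. Viability is read at 24 h, 48 h and 72 h. Single-agent doxorubicin was also run at 1.25, 2.5 and 5 μM. Significance is given as p thresholds.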"}, "OVSAHO [11]": {"test_system": "OVSAHO", "assay": "Cytotoxicity against human OVSAHO cells assessed as enhancement in cell growth inhibition at 20 uM incubated for 24 hrs in presence of 1 to 20 uM ethyl (2-((cyanocarbonyl)(2,4-dimethoxyphenyl)amino)-2-(thiophen-2-yl)acetyl)glycinate by MTT assay", "assay_type": "functional, cell-based", "summary_of_the_method": "as §2"}, "OVSAHO [12]": {"test_system": "OVSAHO", "assay": "Cytotoxicity against human OVSAHO cells assessed as enhancement in cell growth inhibition at 20 uM incubated for 24 hrs in presence of 25 to 50 uM talazoparib by MTT assay", "assay_type": "functional, cell-based", "summary_of_the_method": "as §2"}, "OVSAHO [13]": {"test_system": "OVSAHO", "assay": "Cytotoxicity against human OVSAHO cells assessed as enhancement in cell growth inhibition at 20 uM incubated for 24 hrs in presence of 50 to 200 nM methyl (5R,7R,8S)-7-hydroxy-8-methyl-15-oxo-5,6,7,8,14,15-hexahydro-13H-16-oxa-4b,8a,14-triaza-5,8-methanodibenzo[b,h]cycloocta[jkl]cyclopenta[e]-as-indacene-7-carboxylate by MTT assay", "assay_type": "functional, cell-based", "summary_of_the_method": "as §2"}, "OVSAHO [14]": {"test_system": "OVSAHO", "assay": "Cytotoxicity against human OVSAHO cells assessed as enhancement in cell growth inhibition at 10 to 20 uM incubated for 24 to 72 hrs in presence of doxorubicin by MTT assay", "assay_type": "functional, cell-based", "conditions": "dose 10-20 µM, time 24-72 hrs", "summary_of_the_method": "as §3"}, "[15]": {"assay": "Cytotoxicity against mouse GEMM 4306 cells assessed as inhibition of cell growth incubated for 72 hrs by MTT assay", "assay_type": "functional, cell-based", "conditions": "GEMM 4306, 72 h", "summary_of_the_method": "as §1"}, "OVSAHO [16]": {"test_system": "OVSAHO", "assay": "Cytotoxicity against human OVSAHO cells assessed as inhibition of cell growth at 1.25 to 5 uM incubated for 24 hrs by MTT assay relative to control", "assay_type": "functional", "design": "scale not given: the % may be the effect or the level left", "conditions": "dose 1.25-5 µM", "summary_of_the_method": "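OVSAHO cells treated with doxorubicin alone at 1.25, 2.5 and 5 μM for 24 h; cell viability measured.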"}},
  "note": "Active and inactive are the calls of the source. Square brackets hold non-standard residues; d marks the D form. Peptide text beside a SMILES is read from it. * marks the point of attachment. d(pY) = N[C@H](Cc1ccc(OP(=O)(O)O)cc1)C(=O)O; Acetyl(2-naphthyl) = O=C(Cc1ccc2ccccc2c1)*",
  "data": [
    {"compound": "COC(=O)CC[C@@H](NC(=O)[C@@H](Cc1ccc(OP(=O)(O)O)cc1)NC(=O)[C@@H](Cc1ccccc1)NC(=O)[C@@H](Cc1ccccc1)NC(=O)[C@@H](CC(C)C)NC(=O)Cc1ccc2ccccc2c1)C(=O)OC", "values": [
      {"measurement": "IC50", "setting": "OVSAHO [1]", "result": "> 200", "unit": "µM"}
    ]},
    {"compound": "COC(=O)CC[C@@H](NC(=O)[C@@H](Cc1ccc(OP(=O)(O)O)cc1)NC(=O)[C@@H](Cc1ccccc1)NC(=O)[C@@H](Cc1ccccc1)NC(=O)[C@H](CC(C)C)NC(=O)Cc1ccc2ccccc2c1)C(=O)OC", "values": [
      {"measurement": "IC50", "setting": "OVSAHO [1]", "result": 46.9, "unit": "µM"}
    ]},
    {"compound": "COC(=O)CC[C@@H](NC(=O)[C@@H](Cc1ccc(OP(=O)(O)O)cc1)NC(=O)[C@@H](Cc1ccccc1)NC(=O)[C@@H](Cc1ccccc1)NC(=O)[C@@H](Cc1ccccc1)NC(=O)Cc1ccc2ccccc2c1)C(=O)OC", "values": [
      {"measurement": "IC50", "setting": "OVSAHO [1]", "result": "> 200", "unit": "µM"}
    ]},
    {"compound": "COC(=O)CC[C@@H](NC(=O)[C@@H](Cc1ccc(OP(=O)(O)O)cc1)NC(=O)[C@H](CC(C)C)NC(=O)[C@@H](Cc1ccccc1)NC(=O)[C@@H](Cc1ccccc1)NC(=O)Cc1ccc2ccccc2c1)C(=O)OC", "values": [
      {"measurement": "IC50", "setting": "OVSAHO [1]", "result": 70.5, "unit": "µM"}
    ]},
    {"compound": "COC(=O)CC[C@@H](NC(=O)[C@@H](Cc1ccc(OP(=O)(O)O)cc1)NC(=O)[C@@H](Cc1ccccc1)NC(=O)[C@@H](Cc1ccccc1)NC(=O)Cc1ccc2ccccc2c1)C(=O)OC", "note": "({Acetyl(2-naphthyl)}-[dF][dF][d(pY)][dE](OMe)-OMe)", "values": [
      {"measurement": "IC50", "setting": "[2]", "result": "> 200", "unit": "µM"},
      {"measurement": "Activity", "setting": "OVSAHO [3]", "result": "Active"},
      {"measurement": "Activity", "setting": "OVSAHO [4]", "result": "Active"},
      {"measurement": "Activity", "setting": "OVSAHO [5]", "result": "inactive"},
      {"measurement": "viability at 20 µM", "setting": "OVSAHO [6]", "result": 20, "unit": "%"},
      {"measurement": "Activity", "setting": "OVSAHO [7]", "result": "inactive"},
      {"measurement": "IC50", "setting": "[8]", "result": "> 200", "unit": "µM"},
      {"measurement": "Activity", "setting": "OVSAHO [9]", "result": "inactive"},
      {"measurement": "Activity", "setting": "OVSAHO [10]", "result": "inactive"},
      {"measurement": "Activity", "setting": "OVSAHO [11]", "result": "inactive"},
      {"measurement": "Activity", "setting": "OVSAHO [12]", "result": "inactive"},
      {"measurement": "Activity", "setting": "OVSAHO [13]", "result": "Active"},
      {"measurement": "Activity", "setting": "OVSAHO [14]", "result": "Active"},
      {"measurement": "IC50", "setting": "[15]", "result": "> 200", "unit": "µM"}
    ]},
    {"compound": "COc1cccc2c1C(=O)c1c(O)c3c(c(O)c1C2=O)C[C@@](O)(C(=O)CO)C[C@@H]3O[C@H]1C[C@H](N)[C@H](O)[C@H](C)O1", "note": "[DOXORUBICIN]", "values": [
      {"measurement": "Activity", "setting": "OVSAHO [16]", "result": "~75", "unit": "%"}
    ]}
  ]
}
